13 compounds from ChEMBL document CHEMBL4808231, “Development of curcumin-based amyloid β aggregation inhibitors for Alzheimer's disease using the SAR matrix approach” (Bioorg Med Chem, 2021) can be followed below.

Molecules are shown by their SMILES. Calls of active or inactive are those of the source. The calls are words filed in the database; no cut-off is given here.

For orientation: IC50 means the concentration at which inhibition is half-maximal.

The target of one experiment is Amyloid-beta precursor protein (Homo sapiens) (UniProt P05067). Description: Inhibition of amyloid beta (unknown origin) aggregation assessed as increase in generation of amyloid beta oligomers at 10 uM incubated for 30 mins by negative staining TEM imaging analysis.
Amyloid-beta precursor protein (Homo sapiens), sequence (P05067 whole entry): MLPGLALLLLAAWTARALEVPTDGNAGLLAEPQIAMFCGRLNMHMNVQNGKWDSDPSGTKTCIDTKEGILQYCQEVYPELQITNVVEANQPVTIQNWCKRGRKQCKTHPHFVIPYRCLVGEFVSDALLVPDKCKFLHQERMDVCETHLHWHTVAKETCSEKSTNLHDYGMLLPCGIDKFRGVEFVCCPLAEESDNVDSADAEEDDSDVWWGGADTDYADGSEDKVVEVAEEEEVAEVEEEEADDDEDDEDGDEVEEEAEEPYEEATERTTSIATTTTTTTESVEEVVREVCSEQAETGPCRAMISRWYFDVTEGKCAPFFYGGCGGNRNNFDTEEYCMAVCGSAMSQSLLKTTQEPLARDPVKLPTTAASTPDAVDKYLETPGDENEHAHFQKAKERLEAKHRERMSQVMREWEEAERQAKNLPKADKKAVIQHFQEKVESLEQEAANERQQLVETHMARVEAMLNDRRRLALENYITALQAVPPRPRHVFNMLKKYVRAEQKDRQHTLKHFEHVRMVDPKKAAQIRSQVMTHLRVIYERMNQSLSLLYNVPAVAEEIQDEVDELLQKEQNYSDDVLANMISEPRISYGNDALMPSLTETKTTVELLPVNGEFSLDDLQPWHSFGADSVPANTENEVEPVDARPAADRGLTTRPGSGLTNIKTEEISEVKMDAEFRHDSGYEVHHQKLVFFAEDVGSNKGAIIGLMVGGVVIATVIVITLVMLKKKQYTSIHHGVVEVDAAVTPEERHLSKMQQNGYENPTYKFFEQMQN
Settings: not given
Summed up:
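Aβ monomer stock (500 µM in 2 mM NaOH, centrifuged supernatant) diluted to 5 µM, incubated alone or with compound in PBS pH 7.4 at 37 °C for 30 min. Sample applied to plasma-hydrophilised carbon grid for 1 min at RT, washed with water, stained 1 min with 1% Nano-W, imaged by TEM at 200 kV.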
As to `COC(=O)COc1ccc(/C=C/C(=O)CC(=O)/C=C/c2ccc(O)c(OC)c2)cc1C(F)(F)F`, the inhibition result was “Active”.

A further experiment has as its system N2a. Kind of experiment: Neuroprotective effect against amyloid beta-induced cytotoxicity in mouse N2a cells assessed as cell viability measured after 3 hrs by MTT assay (reference value: 55%). The format is functional.
Settings: not given
`COC(=O)COc1ccc(/C=C/C(=O)CC(=O)/C=C/c2ccc(O)c(OC)c2)cc1C(F)(F)F`: the Activity is 70%. On the same count and under the same terms, the figure for `COc1cc(/C=C/C(=O)CC(=O)/C=C/c2ccc(OCC(=O)OC(C)(C)C)c(C(F)(F)F)c2)ccc1O` is above 90%.

Tested on in another experiment: not listed separately
Description: Neurotoxicity in human U87 MG cells assessed as cell viability for 24 hrs by MTT assay. The following applies: U-87 MG. Type of experiment: cell-based, U-87MG ATCC. The method in brief:
(§1)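 N2A or U87 MG cells (8x10^3/well, DMEM + 10% FBS, grown overnight at 37 °C, 5% CO2) treated 24 h with compound at 1, 5, 10, 25, 50, 100 and 200 µM. MTT 0.5 mg/mL for 3 h, DMSO added, absorbance read at 550 nm. IC50 from semi-log dose-response plots; mean ± s.d. of three independent experiments in triplicate.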
A general note: Tetrazolium assays rely on reduction of a dye to a coloured formazan, in cell work by metabolically active cells.
Turning to `COC(=O)COc1ccc(/C=C/C(=O)CC(=O)/C=C/c2ccc(O)c(OC)c2)cc1C(F)(F)F`, the 50% inhibitory concentration (IC50) stood at 90000 nM. For the compound `COc1cc(/C=C/C(=O)CC(=O)/C=C/c2cccc(C(F)(F)F)c2)ccc1O`, the IC50 was determined as 88700 nM. On the same count and under the same terms, the figure for `COc1cc(/C=C/C(=O)CC(=O)/C=C/c2ccc(O)c(OC)c2)ccc1O` [CURCUMIN] is 18400 nM; for `COc1cc(/C=C/C(=O)CC(=O)/C=C/c2ccc(OCC(=O)OC(C)(C)C)c(C(F)(F)F)c2)ccc1O` it is above 100000 nM.

Tested on in another experiment: not listed separately
Kind of experiment: Neurotoxicity in mouse N2a cells assessed as cell viability for 24 hrs by MTT assay.
Settings: not given
The format is cell-based. Summed up: as §1
`COC(=O)COc1ccc(/C=C/C(=O)CC(=O)/C=C/c2ccc(O)c(OC)c2)cc1C(F)(F)F`: the IC50 was 38700 nM. The same measure, in the same setting: the figure for `COc1cc(/C=C/C(=O)CC(=O)/C=C/c2cccc(C(F)(F)F)c2)ccc1O` is 65700 nM. On the same count and under the same terms, the figure for `COc1cc(/C=C/C(=O)CC(=O)/C=C/c2ccc(O)c(OC)c2)ccc1O` [CURCUMIN] is 22600 nM; for `COc1cc(/C=C/C(=O)CC(=O)/C=C/c2ccc(OCC(=O)OC(C)(C)C)c(C(F)(F)F)c2)ccc1O` it is above 100000 nM.

Tested on in another experiment: not listed separately
Kind of experiment: Inhibition of human amyloid beta 42 aggregation assessed as decreasing in fluorescence intensity for 3 hrs by ThT fluorescence assay.
Settings: not given
The method in brief:
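Aβ42 monomer (20 µM final) plus ThT (20 µM final, diluted in PBS pH 7.4) and serial 10-fold compound dilutions (1 to 0.00001 µM), 37 °C for 3 h with 15 s shaking every 5 min. Fluorescence read at ex 430/em 480 nm and corrected against a PBS+ThT blank. IC50 taken from intensity at half Vmax versus concentration; mean ± s.d. of triplicates.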
Take `COc1cc(/C=C/C(=O)CC(=O)/C=C/c2ccc(O)c(C(F)(F)F)c2)ccc1O`: the IC50 stood at 52 nM.

Consider `COC(=O)COc1ccc(/C=C/C(=O)CC(=O)/C=C/c2ccc(O)c(OC)c2)cc1OC`, for which the IC50 turned out to be 29 nM.

For the compound `Nc1c2c(nc3ccccc13)CCCC2` [TACRINE], the IC50 turned out to be 22 nM.

For the compound `COc1cc(/C=C/C(=O)CC(=O)/C=C/c2ccc(OCC(=O)O)c(C(F)(F)F)c2)ccc1O`, the IC50 is 698 nM. Turning to `COC(=O)COc1ccc(/C=C/C(=O)CC(=O)/C=C/c2cccc(C(F)(F)F)c2)cc1OC`, the IC50 came to 46 nM. Still for that read-out and setting: the figure for `COC(=O)COc1ccc(/C=C/C(=O)CC(=O)/C=C/c2ccc(O)c(OC)c2)cc1C(F)(F)F` is 7 nM; for `O=C(/C=C/c1cccc(C(F)(F)F)c1)CC(=O)/C=C/c1ccc(O)c(C(F)(F)F)c1` it is 18 nM. On the same count and under the same terms, the figure for `COC(=O)COc1ccc(/C=C/C(=O)CC(=O)/C=C/c2ccc(O)c(C(F)(F)F)c2)cc1C(F)(F)F` is 109 nM.

For `COc1cc(/C=C/C(=O)CC(=O)/C=C/c2cccc(C(F)(F)F)c2)ccc1O`, the IC50 is 13 nM. Still for that read-out and setting: the figure for `COC(=O)COc1ccc(/C=C/C(=O)CC(=O)/C=C/c2ccc(OCC(=O)OC)c(C(F)(F)F)c2)cc1OC` is 55 nM; for `COc1cc(/C=C/C(=O)CC(=O)/C=C/c2ccc(O)c(OC)c2)ccc1O` [CURCUMIN] it is 693 nM; for `COc1cc(/C=C/C(=O)CC(=O)/C=C/c2ccc(OCC(=O)OC(C)(C)C)c(C(F)(F)F)c2)ccc1O` it is 55 nM. Consider `COC(=O)COc1ccc(/C=C/C(=O)CC(=O)/C=C/c2ccc(O)c(C(F)(F)F)c2)cc1OC`, for which the IC50 amounted to 22 nM.
